ChEMBL document CHEMBL2346664, “Synthesis, characterization and in vitro anticancer evaluation of novel 1,2,4-triazolin-3-one derivatives” (2013)

Legend:
Type in all cases: functional
BT-549 = assay: Growth inhibition of human BT549 cells assessed as cell growth at 10 uM after 48 hrs by sulforhodamine B assay; details: BT-549, 48 h, read-out: Activity
In short: (§1)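 NCI-60 primary screen at a single dose of 10^-5 M. Output is mean growth percent of treated cells relative to untreated controls, where values between 0 and 100 indicate growth inhibition and values below 0 indicate cytotoxicity. Cells were plated 24 h before drug, incubated 48 h at 37 °C, 5% CO2, and stained with SRB after TCA fixation. Suspension cells were fixed with 80% TCA (16% final).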

[1] = Growth inhibition of human Hs 578T cells assessed as cell growth at 10 uM after 48 hrs by sulforhodamine B assay; details: read-out: Activity
In short: (§2)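 NCI-60 primary single-dose screen at 10^-5 M, 48 h continuous exposure. Adherent cells were fixed with cold TCA (10% final) and suspension cells with 16% final TCA, then stained with 0.4% SRB in 1% acetic acid. Bound dye was solubilized in 10 mM Tris base and read at 515 nm. Output is growth percent relative to untreated controls, and GI% is 100 minus growth percent.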

DU-145 = assay: Growth inhibition of human DU145 cells assessed as cell growth at 10 uM after 48 hrs by sulforhodamine B assay; details: DU-145, 48 h, read-out: Activity; in short: as §2
UO-31 = assay: Growth inhibition of human UO31 cells assessed as cell growth at 10 uM after 48 hrs by sulforhodamine B assay; details: UO-31, 48 h, read-out: Activity
In short: (§3)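 NCI-60 single-dose screen at 10^-5 M. Cells plated at 5,000–40,000/well by doubling time and grown 24 h at 37 °C, 5% CO2, then drug added from DMSO stock for 48 h continuous exposure. Adherent cells fixed with cold TCA (final 10%), suspension cells with 16% TCA. SRB stain read at 515 nm. Reported as growth percent relative to untreated controls and time-zero plates.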

SN12C = assay: Growth inhibition of human SN12C cells assessed as cell growth at 10 uM after 48 hrs by sulforhodamine B assay; details: read-out: Activity; in short: as §3
CAKI-1 = assay: Growth inhibition of human CAKI-1 cells assessed as cell growth at 10 uM after 48 hrs by sulforhodamine B assay; details: CAKI-1, 48 h, read-out: Activity; in short: as §1
ACHN = assay: Growth inhibition of human ACHN cells assessed as cell growth at 10 uM after 48 hrs by sulforhodamine B assay; details: read-out: Activity; in short: as §1
A498 = assay: Growth inhibition of human A498 cells assessed as cell growth at 10 uM after 48 hrs by sulforhodamine B assay; details: A498, 48 h, read-out: Activity; in short: as §1
[2] = Growth inhibition of human NCI-ADR-RES cells assessed as cell growth at 10 uM after 48 hrs by sulforhodamine B assay; details: read-out: Activity; in short: as §2
OVCAR-8 = assay: Growth inhibition of human OVCAR8 cells assessed as cell growth at 10 uM after 48 hrs by sulforhodamine B assay; details: OVCAR-8, 48 h, read-out: Activity; in short: as §3
SK-MEL-5 = assay: Growth inhibition of human SK-MEL-5 cells assessed as cell growth at 10 uM after 48 hrs by sulforhodamine B assay; details: SK-MEL-5, 48 h, read-out: Activity; in short: as §3
SK-MEL-2 = assay: Growth inhibition of human SK-MEL-2 cells assessed as cell growth at 10 uM after 48 hrs by sulforhodamine B assay; details: SK-MEL-2, 48 h, read-out: Activity; in short: as §3
MDA-MB-435 = assay: Growth inhibition of human MDA-MB-435 cells assessed as cell growth at 10 uM after 48 hrs by sulforhodamine B assay; details: MDA-MB-435, 48 h, read-out: Activity; in short: as §2
M14 = assay: Growth inhibition of human M14 cells assessed as cell growth at 10 uM after 48 hrs by sulforhodamine B assay; details: M14, 48 h, read-out: Activity; in short: as §2
U-251 = assay: Growth inhibition of human U251 cells assessed as cell growth at 10 uM after 48 hrs by sulforhodamine B assay; details: U-251, 48 h, read-out: Activity; in short: as §3
LOX IMVI = assay: Growth inhibition of human LOXIMVI cells assessed as cell growth at 10 uM after 48 hrs by sulforhodamine B assay; details: read-out: Activity; in short: as §2
SNB-75 = assay: Growth inhibition of human SNB75 cells assessed as cell growth at 10 uM after 48 hrs by sulforhodamine B assay; details: SNB-75, 48 h, read-out: Activity; in short: as §3
SNB-19 = assay: Growth inhibition of human SNB19 cells assessed as cell growth at 10 uM after 48 hrs by sulforhodamine B assay; details: SNB-19, 48 h, read-out: Activity; in short: as §3
SF-539 = assay: Growth inhibition of human SF539 cells assessed as cell growth at 10 uM after 48 hrs by sulforhodamine B assay; details: SF-539, 48 h, read-out: Activity; in short: as §3
SF-268 = assay: Growth inhibition of human SF268 cells assessed as cell growth at 10 uM after 48 hrs by sulforhodamine B assay; details: SF-268, 48 h, read-out: Activity; in short: as §3
HT-29 = assay: Growth inhibition of human HT-29 cells assessed as cell growth at 10 uM after 48 hrs by sulforhodamine B assay; details: HT-29, 48 h, read-out: Activity; in short: as §2
HCT-15 = assay: Growth inhibition of human HCT15 cells assessed as cell growth at 10 uM after 48 hrs by sulforhodamine B assay; details: HCT-15, 48 h, read-out: Activity; in short: as §2
COLO 205 = assay: Growth inhibition of human COLO205 cells assessed as cell growth at 10 uM after 48 hrs by sulforhodamine B assay; details: COLO 205, 48 h, read-out: Activity; in short: as §2
NCI-H23 = assay: Growth inhibition of human NCI-H23 cells assessed as cell growth at 10 uM after 48 hrs by sulforhodamine B assay; details: NCI-H23, 48 h, read-out: Activity; in short: as §2
HOP-92 = assay: Growth inhibition of human HOP92 cells assessed as cell growth at 10 uM after 48 hrs by sulforhodamine B assay; details: HOP-92, 48 h, read-out: Activity; in short: as §2
HOP-62 = assay: Growth inhibition of human HOP62 cells assessed as cell growth at 10 uM after 48 hrs by sulforhodamine B assay; details: HOP-62, 48 h, read-out: Activity; in short: as §2
[3] = Growth inhibition of human EKVX cells assessed as cell growth at 10 uM after 48 hrs by sulforhodamine B assay; details: read-out: Activity; in short: as §2
A549 = assay: Growth inhibition of human A549 cells assessed as cell growth at 10 uM after 48 hrs by sulforhodamine B assay; details: A549, 48 h, read-out: Activity; in short: as §1
SR = assay: Growth inhibition of human SR cells assessed as cell growth at 10 uM after 48 hrs by sulforhodamine B assay; details: read-out: Activity; in short: as §3
MOLT-4 = assay: Growth inhibition of human MOLT4 cells assessed as cell growth at 10 uM after 48 hrs by sulforhodamine B assay; details: MOLT-4, 48 h, read-out: Activity; in short: as §2
NCI-H460 = assay: Growth inhibition of human NCI-H460 cells assessed as cell growth at 10 uM after 48 hrs by sulforhodamine B assay; details: NCI-H460, 48 h; in short: as §3

| SMILES | growth at 10 µM (BT-549) [%] | growth at 10 µM [1] [%] | growth at 10 µM (DU-145) [%] | growth at 10 µM (UO-31) [%] | growth at 10 µM (SN12C) [%] | growth at 10 µM (CAKI-1) [%] | growth at 10 µM (ACHN) [%] | growth at 10 µM (A498) [%] | growth at 10 µM [2] [%] | growth at 10 µM (OVCAR-8) [%] | growth at 10 µM (SK-MEL-5) [%] | growth at 10 µM (SK-MEL-2) [%] | growth at 10 µM (MDA-MB-435) [%] | growth at 10 µM (M14) [%] | growth at 10 µM (U-251) [%] | growth at 10 µM (LOX IMVI) [%] | growth at 10 µM (SNB-75) [%] | growth at 10 µM (SNB-19) [%] | growth at 10 µM (SF-539) [%] | growth at 10 µM (SF-268) [%] | other results |
| --- | --- | --- | --- | --- | --- | --- | --- | --- | --- | --- | --- | --- | --- | --- | --- | --- | --- | --- | --- | --- | --- |
| Cc1nn(-c2ccc(Cl)cc2)c(=O)n1CCN1CCOCC1 | 61.5 | 42.7 | 78.5 | 66 | 89.6 | 72.4 | 38.7 | 105 | 75.9 | 116 | 80.3 | 61.1 | 84.9 | 69.8 | 42.9 | 81.6 | 7.65 | 58.7 | 67 | 48.4 | growth at 10 µM (HT-29): 104%; growth at 10 µM (HCT-15): 74.2%; growth at 10 µM (COLO 205): 107%; growth at 10 µM (NCI-H23): 64.5%; growth at 10 µM (HOP-92): 30.1%; growth at 10 µM (HOP-62): 33.8%; growth at 10 µM [3]: 75.5%; growth at 10 µM (A549): 56.4%; growth at 10 µM (SR): 95.3%; growth at 10 µM (MOLT-4): 90.9%; growth at 10 µM (NCI-H460; read-out: Activity): 41.8% |
| Cc1cc(=O)oc2cc(OCCn3c(C)nn(-c4ccc(Cl)cc4)c3=O)ccc12 | 56.7 | 34.8 | 21.6 | 42.8 | 51.8 | 19.5 | 41.9 | 25.7 | 24.7 | 17.7 | 10.8 | 3.55 | -38.5 | 14.7 | 31.4 | 48 | 20.4 | 54.5 | 29.5 | 50.3 | growth at 10 µM (HT-29): 0.7%; growth at 10 µM (HCT-15): 17.7%; growth at 10 µM (COLO 205): 10.6%; growth at 10 µM (NCI-H23): 45.8%; growth at 10 µM (HOP-92): 47.4%; growth at 10 µM (HOP-62): 27.4%; growth at 10 µM [3]: 58.7%; growth at 10 µM (A549): 30.2%; growth at 10 µM (SR): 21.2%; growth at 10 µM (MOLT-4): 37.6%; inhibition of growth at 10 µM (NCI-H460; read-out: GI): 17.2% |
